Data on 33 molecules can be found in PubChem BioAssay AID602285 (Broad Institute, 2012).

Structures are written as SMILES. The source made the active and inactive calls.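 The calls were made as follows: active = AC50 at or below twice the top valid dose for that sample, with falling signal; inconclusive = flat curve with inhibition of 30 to 70%, or poor fit; inactive = activity in the wrong direction, plus the rest.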

Chain of Scavenger receptor class B member 1 (Mus musculus) (Q61009 whole entry, looked up): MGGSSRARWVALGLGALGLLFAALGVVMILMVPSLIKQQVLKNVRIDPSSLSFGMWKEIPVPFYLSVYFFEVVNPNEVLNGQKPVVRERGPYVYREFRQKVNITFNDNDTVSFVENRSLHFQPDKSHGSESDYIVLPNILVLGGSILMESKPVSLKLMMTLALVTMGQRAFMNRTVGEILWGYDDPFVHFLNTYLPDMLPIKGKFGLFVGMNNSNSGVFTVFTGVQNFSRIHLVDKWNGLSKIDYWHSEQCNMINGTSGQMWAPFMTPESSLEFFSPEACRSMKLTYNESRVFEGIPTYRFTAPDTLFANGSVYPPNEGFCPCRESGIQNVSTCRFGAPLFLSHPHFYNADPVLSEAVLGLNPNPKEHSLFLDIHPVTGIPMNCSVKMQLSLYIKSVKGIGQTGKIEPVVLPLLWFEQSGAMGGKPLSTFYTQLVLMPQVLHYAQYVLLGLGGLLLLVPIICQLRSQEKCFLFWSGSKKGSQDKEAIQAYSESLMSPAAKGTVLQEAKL

The first assay concerns the target Scavenger receptor class B member 1 (Mus musculus) (UniProt Q61009). Put plainly: inhibitors of HDL uptake via mouse SR-BI, dose response, ldlA[mSR-BI] CHO cells, fluorescence plate reader, dry powder, set 8 (AID 602285). Particulars: DiI-HDL uptake fluorescence, 3 h. The procedure, abridged: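 Material: CHO ldlA cells overexpressing mouse SR-BI; detection: bottom-read DiI fluorescence after PBS washes, excitation 550 nm, emission 595 nm; schedule: 3 h uptake at 37 °C; controls: DMSO as neutral control, BLT-1 as inhibitor control; medium: Ham's F12, fatty acid-free BSA, HEPES pH 7.4; compound: pin-transferred compounds, dose series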
The term AC50 denotes the concentration at which the activity in the assay is half-maximal. Regarding `C[C@@H]1CN([C@H](C)CO)C(=O)c2cc(NC(=O)Cc3cn(C)c4ccccc34)ccc2O[C@@H]1CN(C)S(=O)(=O)c1ccc(Cl)cc1`, the AC50 is 11.5 µM.

For the molecule `C[C@H](CO)N1C[C@H](C)[C@@H](CN(C)S(=O)(=O)c2ccc(Cl)cc2)Oc2ccc(NC(=O)Cc3cn(C)c4ccccc34)cc2C1=O`, the AC50 was 8.91 µM.

As to `C[C@@H]1CN([C@H](C)CO)C(=O)c2cc(NC(=O)Cc3cn(C)c4ccccc34)ccc2O[C@H]1CN(C)C(=O)Nc1cccc2ccccc12`, the AC50 was 8.3 µM.

Consider `C[C@@H]1CN([C@H](C)CO)C(=O)c2cc(NC(=O)Cc3cn(C)c4ccccc34)ccc2O[C@H]1CN(C)C(=O)Nc1ccc(C(F)(F)F)cc1`, for which the AC50 is 2.18 µM.

Turning to `C[C@@H]1CN([C@H](C)CO)C(=O)c2cc(NC(=O)Cc3cn(C)c4ccccc34)ccc2O[C@H]1CN(C)C(=O)Nc1ccccc1`, the AC50 was 4.92 µM.

Turning to `C[C@@H]1CN([C@H](C)CO)C(=O)c2cc(NC(=O)Cc3cn(C)c4ccccc34)ccc2O[C@H]1CN(C)S(=O)(=O)c1ccccc1`, the AC50 was 0.215 µM.

Regarding `C[C@@H]1CN([C@H](C)CO)C(=O)c2cc(NC(=O)CCCCCC(=O)Nc3ccccc3N)ccc2O[C@H]1CN(C)S(=O)(=O)c1ccc(Cl)cc1`, the AC50 is 0.563 µM.

For `C[C@@H]1CN([C@H](C)CO)C(=O)c2cc(NC(=O)Cc3cn(C)c4ccccc34)ccc2O[C@H]1CN(C)S(=O)(=O)c1ccc(F)cc1`, the AC50 was 1.11 µM.

`C[C@H](C(=O)NC1CCCC1)N(C(=O)Cn1nnc(-c2ccc3c(c2)OCO3)n1)C1CCCCC1`: the AC50 is 0.0374 µM.

In the case of `COc1ccc(-c2nnn(CC(=O)N(C3CCCCC3)C(C)C(=O)NC3CCCCC3)n2)cc1OC` (stereo not drawn), the AC50 was 0.2 µM.

As for `Cc1ccc(S(=O)(=O)N(C)C[C@@H]2Oc3ccc(NC(=O)Cc4cn(C)c5ccccc45)cc3C(=O)N([C@H](C)CO)C[C@H]2C)cc1`, the AC50 is 0.21 µM.

Regarding `C[C@@H]1CN([C@H](C)CO)C(=O)c2cc(NC(=O)Nc3ccc(F)cc3)ccc2O[C@H]1CN(C)S(=O)(=O)c1ccc(Cl)cc1`, the AC50 is 0.0708 µM.

`Cc1noc(C)c1NC(=O)N(C)C[C@@H]1Oc2ccc(NC(=O)Cc3cn(C)c4ccccc34)cc2C(=O)N([C@H](C)CO)C[C@H]1C`: the AC50 was 6.97 µM.

Turning to `C[C@@H]1CN([C@H](C)CO)C(=O)c2cc(NS(C)(=O)=O)ccc2O[C@H]1CN(C)S(=O)(=O)c1ccc(Cl)cc1`, the AC50 is 1.64 µM.

With `C[C@@H]1CN([C@H](C)CO)C(=O)c2cc(NC(=O)Cc3cn(C)c4ccccc34)ccc2O[C@H]1CN(C)C(=O)Nc1ccc2c(c1)OCO2`, the AC50 was 4.6 µM.

Take `COc1ccc(S(=O)(=O)N(C)C[C@@H]2Oc3ccc(NC(=O)Cc4cn(C)c5ccccc45)cc3C(=O)N([C@H](C)CO)C[C@H]2C)cc1`: the AC50 was 2.01 µM.

For `C[C@@H]1CN([C@H](C)CO)C(=O)c2cc(NC(=O)Cc3cn(C)c4ccccc34)ccc2O[C@H]1CN(C)S(=O)(=O)c1ccc(Cl)cc1`, the AC50 was 0.174 µM.

`COCC(=O)N1CCc2cc(-c3csc(NC(=O)c4cc(OC)cc(OC)c4)n3)ccc21`: the AC50 is less than 0.015 µM.

For the molecule `C[C@@H]1CN([C@H](C)CO)C(=O)c2cc(NC(=O)Cc3cn(C)c4ccccc34)ccc2O[C@H]1CN(C)Cc1ccc2c(c1)OCO2`, the AC50 is 0.865 µM.

In the case of `C[C@@H]1CN([C@H](C)CO)C(=O)c2cc(NC(=O)Nc3ccc4c(c3)OCO4)ccc2O[C@H]1CN(C)S(=O)(=O)c1ccc(Cl)cc1`, the AC50 is 0.856 µM.

For the molecule `COc1ccc(S(=O)(=O)Nc2ccc3c(c2)C(=O)N([C@H](C)CO)C[C@@H](C)[C@H](CN(C)S(=O)(=O)c2ccc(Cl)cc2)O3)cc1`, the AC50 is 2.69 µM.

Turning to `C[C@@H]1CN([C@H](C)CO)C(=O)c2cc(NC(=O)C3CCCCC3)ccc2O[C@H]1CN(C)S(=O)(=O)c1ccc(Cl)cc1`, the AC50 is 0.0304 µM.

Turning to `Cc1noc(C)c1NC(=O)Nc1ccc2c(c1)C(=O)N([C@H](C)CO)C[C@@H](C)[C@H](CN(C)S(=O)(=O)c1ccc(Cl)cc1)O2`, the AC50 was 7.1 µM.

Regarding `C[C@@H]1CN([C@H](C)CO)C(=O)c2cc(NC(=O)CCCN(C)C)ccc2O[C@H]1CN(C)S(=O)(=O)c1ccc(Cl)cc1`, the AC50 is > 70 µM (inactive).

Take `C[C@H](CO)N1C[C@H](C)[C@H](CN(C)CC2CCCCC2)Oc2c(NS(=O)(=O)c3cn(C)cn3)cccc2C1=O`: the AC50 was > 70 µM (inactive).

Take `C[C@@H]1CN([C@@H](C)CO)C(=O)Cc2cc(NS(C)(=O)=O)ccc2O[C@@H]1CN(C)Cc1ccc(C(F)(F)F)cc1`: the AC50 was 22.3 µM.

In the case of `COc1ccc(NC(=O)Nc2ccc3c(c2)C(=O)N([C@H](C)CO)C[C@@H](C)[C@H](CN(C)S(=O)(=O)c2ccc(Cl)cc2)O3)cc1`, the AC50 is 0.304 µM.

As to `C[C@@H]1CN([C@@H](C)CO)C(=O)c2cc(NC(=O)NC3CCCCC3)ccc2O[C@H]1CN(C)Cc1ccncc1`, the AC50 is 10.7 µM.

With `C[C@@H]1CN([C@H](C)CO)C(=O)c2cc(NC(=O)Cc3cn(C)c4ccccc34)ccc2O[C@H]1CN(C)Cc1ccc(C(=O)O)cc1`, the concentration at half-maximal activity (AC50) was 11.8 µM.

Staying with this assay, now noted: DiI-HDL uptake fluorescence, 3 h, at 11 µM (top of the series).
For `C[C@@H]1CN([C@H](C)CN)C(=O)c2cc(NC(=O)Cc3cn(C)c4ccccc34)ccc2O[C@H]1CN(C)S(=O)(=O)c1ccc(Cl)cc1`, the “activity change, negative = inhibition” value is “inactive”.

The same assay, now with this note: DiI-HDL uptake fluorescence, 3 h, at 35 µM (top of the series).
For `CNC[C@@H]1OCCCC[C@@H](C)Oc2ccc(NS(=O)(=O)c3ccc(Cl)cc3)cc2C(=O)N([C@H](C)CO)C[C@H]1C`, the “activity change, negative = inhibition” value was “inactive”.

As for `C[C@@H]1CN([C@H](C)CN(C)C)C(=O)c2cc(NC(=O)Cc3cn(C)c4ccccc34)ccc2O[C@H]1CN(C)S(=O)(=O)c1ccc(Cl)cc1`, the “activity change, negative = inhibition” value was “inactive”.

As for `C[C@@H]1CN([C@H](C)CO)C(=O)c2cc(NC(=O)Nc3ccc(C(F)(F)F)cc3)ccc2O[C@H]1CN(C)S(=O)(=O)c1ccc(Cl)cc1`, the “activity change, negative = inhibition” value was “inactive”.
